Data taken from the M2OR odorant receptor database.

These compounds were tested against T1, OR1A1 (Homo sapiens) (UniProt Q9P1Q5). Settings: stereoisomer not certain.
T1 sequence (whole entry): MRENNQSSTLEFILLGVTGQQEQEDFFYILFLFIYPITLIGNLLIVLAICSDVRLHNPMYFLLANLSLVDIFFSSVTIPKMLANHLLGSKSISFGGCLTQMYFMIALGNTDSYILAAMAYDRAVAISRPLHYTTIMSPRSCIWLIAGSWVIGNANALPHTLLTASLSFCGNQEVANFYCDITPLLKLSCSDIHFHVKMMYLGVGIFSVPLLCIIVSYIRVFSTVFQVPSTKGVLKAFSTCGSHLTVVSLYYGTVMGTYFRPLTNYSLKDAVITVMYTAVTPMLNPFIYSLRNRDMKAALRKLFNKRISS
Procedure, shortened: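 Values were gathered from published papers (main text and supplementary material), with extra details requested from the original authors when needed, and checked for typos and inconsistencies. Each receptor–molecule pair is called responsive (active) if the original authors judged the measured signal statistically different from baseline, and non-responsive (inactive) otherwise. Assay methods varied by source, often transient mammalian cell-line luciferase assays. Recorded details include cell line, G-protein, co-transfected protein and tags.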

SMILES	odorant receptor agonist call
Cc1ccc(O)c(C)c1	inactive
CCOC(=O)Cc1ccccc1	active
CCC(Br)C(=O)O (stereo unspecified)	inactive
O=c1cc(O)c2ccccc2o1	inactive
SCc1ccco1	inactive
C=CCc1ccc(OC)cc1	active
C=CCc1ccccc1	inactive
Cc1ccccc1O	inactive
COc1ccc(C=O)cc1	inactive
C=CCSSCC=C	inactive
CCCC(Br)C(=O)O (stereo unspecified)	inactive
CCCCCCC(Br)C(=O)O (stereo unspecified)	inactive
CSSC	inactive
Cc1c([N+](=O)[O-])c(C)c([N+](=O)[O-])c(C(C)(C)C)c1[N+](=O)[O-]	active
CCC1CCC(=O)O1 (stereo unspecified)	inactive
CC(C=O)Cc1ccc2c(c1)OCO2 (stereo unspecified)	active
O=C(O)Cc1ccccc1	inactive
O=C([O-])Cc1ccccc1	inactive
C=CCOC(=O)Cc1ccccc1	active
CCCCC(Br)C(=O)O (stereo unspecified)	inactive
ClC=CCl	inactive
